Blank lines part the entries; values can stand above or below the compound they belong to. Calls of active or inactive are those of the source. The calls are words filed in the database; no cut-off is given here. Positions of bridges follow the written chain, without caps; N, C: chain ends. Non-standard residues stand in square brackets, D forms with d. Residues, ends and D or L forms follow the SMILES beside them. 2Nal = N[C@@H](Cc1ccc2ccccc2c1)C(=O)O; Pen = CC(C)(S)[C@H](N)C(=O)O
Key:
[1] = target: T1, C-X-C chemokine receptor type 4 (Homo sapiens, UniProt P61073); test: Inhibition of anti-CXCR4 PE antibody clone 12G5 binding to CXCR4 in human CCRF-CEM cells preincubated for 30 mins followed by anti-CXCR4 PE antibody clone 12G5 addition measured after 30 mins by flow cytometric method; format: cell-based
Outline: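 5×10^5 CCRF-CEM cells (human T leukemia, CXCR4-overexpressing) were preincubated with peptide (10 pM–10 μM) in PBS with 0.2% BSA and 0.1% NaN3 for 30 min at 37 °C, 5% CO2. They were then labeled 30 min with anti-CXCR4 PE antibody (clone 12G5) and read by flow cytometry.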

[2] = target: T1, C-X-C chemokine receptor type 4; test: Displacement of [125I]-CXCL12 from CXCR4 in human CCRF-CEM cells after 1 hr by gamma counting method; format: cell-based
Outline: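 CCRF-CEM cells suspended in binding buffer (PBS, 5 mM MgCl2, 1 mM CaCl2, 0.25% BSA, pH 7.4) with competitor from 10 pM to 10 μM and 60 pM 125I-CXCL12 (2200 Ci/mmol) tracer. Bound radioactivity counted on a γ counter after 1 h at 4 °C, expressed as percent of total counts. One-site fit gave IC50; mean ± SD of three experiments.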

[3] = Metabolic stability in 90% human serum assessed as parent compound remaining at 1 mM measured at 120 mins by ESI-RP-HPLC method; format: ADME, cell-free; settings: read-out: Stability
Outline: (§1)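 Peptide water solution (1 mM, 10 μL) mixed with 90 μL human serum, giving 0.1 mM peptide in 90% serum, at 37 °C. Aliquots taken at 0, 15, 30, 60, 90 and 120 min. Proteins precipitated with ACN (0.1% TFA) and spun 12 000 rpm, 15 min, 4 °C. Supernatant run on ESI-RP-HPLC; relative amount from A230 peak integration.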

[4] = Metabolic stability in 90% human serum assessed as parent compound remaining at 1 mM measured at 15 mins by ESI-RP-HPLC method; format: ADME, cell-free; settings: read-out: Stability; outline: as §1
[5] = Metabolic stability in 90% human serum assessed as parent compound remaining at 1 mM measured at 60 mins by ESI-RP-HPLC method; format: ADME, cell-free; settings: read-out: Stability; outline: as §1
[6] = Metabolic stability in 90% human serum assessed as parent compound remaining at 1 mM measured at 30 mins by ESI-RP-HPLC method; format: ADME, cell-free; settings: read-out: Stability; outline: as §1
[7] = Metabolic stability in 90% human serum assessed as parent compound remaining at 1 mM measured at 90 mins by ESI-RP-HPLC method; format: ADME, cell-free; settings: read-out: Stability; outline: as §1
Serum [8] = test: Drug level in 90% human serum treated with (4R,7S,10S,13S,16R)-16-((S)-2-((S)-2-amino-5-guanidinopentanamido)propanamido)-7,10-dibenzyl-13-(3-guanidinopropyl)-6,9,12,15-tetraoxo-1,2-dithia-5,8,11,14-tetraazacycloheptadecane-4-carboxylic acid at 1 mM after 15 mins by ESI-RP-HPLC method; format: ADME, cell-free; settings: 0.25 h, 1000 µM; outline: as §1
[9] = target: T1, C-X-C chemokine receptor type 4; settings: 10 nM
[10] = target: T1, C-X-C chemokine receptor type 4; settings: 10 nM; remark: listed apart in the source
[11] = target: Atypical chemokine receptor 3 (Homo sapiens) (UniProt P25106); test: Inhibition of anti-CXCR7 APC antibody clone 11G8 binding to CXCR7 in human MCF7 cells at 0.01 to 10 uM preincubated for 30 mins followed by anti-CXCR7 APC antibody clone 11G8 addition measured after 30 mins by flow cytometric method; format: cell-based
Outline: (§2)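 Selectivity runs: peptide preincubated 30 min at 37 °C, 5% CO2 in PBS with 0.2% BSA and 0.1% NaN3, then cells labeled with receptor antibody and read by flow cytometry. CXCR3: COLO205 colorectal cells, anti-CXCR3 FITC antibody. CXCR7: MCF-7 breast cells, anti-CXCR7 APC antibody (clone 11G8). Results given as mean ± SD.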

[12] = target: T1, C-X-C chemokine receptor type 4; settings: 10 nM; remark: listed apart in the source
[13] = target: T2, C-X-C chemokine receptor type 3 (Homo sapiens) (UniProt P49682); test: Inhibition of anti-CXCR3 FITC antibody clone 1C6/clone 49801 binding to CXCR3 in human COLO205 cells at 0.01 to 10 uM preincubated for 30 mins followed by anti-CXCR3 FITC antibody clone 1C6/clone 49801 addition measured after 30 mins by flow cytometric method; format: cell-based; outline: as §2
T2 sequence (whole entry): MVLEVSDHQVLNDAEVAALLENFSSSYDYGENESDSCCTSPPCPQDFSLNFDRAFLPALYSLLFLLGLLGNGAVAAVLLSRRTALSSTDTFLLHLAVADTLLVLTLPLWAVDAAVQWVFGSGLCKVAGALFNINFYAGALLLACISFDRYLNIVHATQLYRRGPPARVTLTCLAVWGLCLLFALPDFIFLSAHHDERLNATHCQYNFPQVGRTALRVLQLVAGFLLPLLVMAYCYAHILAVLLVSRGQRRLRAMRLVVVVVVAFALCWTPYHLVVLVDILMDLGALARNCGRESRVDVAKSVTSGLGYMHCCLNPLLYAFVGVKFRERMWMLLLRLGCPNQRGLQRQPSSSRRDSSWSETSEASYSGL

[14] = target: T1, C-X-C chemokine receptor type 4; settings: 1 to 100 nM
Serum [15] = test: Drug level in 90% human serum treated with (4R,7S,10S,13S,16R)-16-((S)-2-((S)-2-amino-5-guanidinopentanamido)propanamido)-7,10-dibenzyl-13-(3-guanidinopropyl)-6,9,12,15-tetraoxo-1,2-dithia-5,8,11,14-tetraazacycloheptadecane-4-carboxylic acid at 1 mM after 30 mins by ESI-RP-HPLC method; format: ADME, cell-free; settings: 0.5 h, 1000 µM; outline: as §1

T1 sequence (P61073 whole entry): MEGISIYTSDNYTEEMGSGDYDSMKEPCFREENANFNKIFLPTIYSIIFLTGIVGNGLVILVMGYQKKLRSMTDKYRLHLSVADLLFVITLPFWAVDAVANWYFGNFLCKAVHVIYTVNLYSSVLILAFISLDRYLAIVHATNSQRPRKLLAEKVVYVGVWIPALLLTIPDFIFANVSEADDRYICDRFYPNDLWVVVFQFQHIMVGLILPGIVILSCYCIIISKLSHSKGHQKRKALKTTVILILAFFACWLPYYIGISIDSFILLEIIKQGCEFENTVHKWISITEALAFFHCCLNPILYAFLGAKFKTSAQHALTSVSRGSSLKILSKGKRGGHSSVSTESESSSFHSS
Atypical chemokine receptor 3 (Homo sapiens), sequence (P25106 whole entry): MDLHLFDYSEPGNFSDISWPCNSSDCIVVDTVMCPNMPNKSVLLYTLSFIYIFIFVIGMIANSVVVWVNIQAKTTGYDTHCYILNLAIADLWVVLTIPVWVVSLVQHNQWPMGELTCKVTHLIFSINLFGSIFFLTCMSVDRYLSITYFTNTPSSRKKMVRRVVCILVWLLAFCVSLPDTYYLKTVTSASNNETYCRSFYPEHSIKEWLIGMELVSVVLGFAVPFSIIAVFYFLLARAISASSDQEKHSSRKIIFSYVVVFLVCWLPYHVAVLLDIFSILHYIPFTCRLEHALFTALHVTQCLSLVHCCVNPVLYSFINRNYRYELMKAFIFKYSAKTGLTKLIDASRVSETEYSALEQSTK

- IC50 [1]: 53 nM
- IC50 [2]: 338 nM
Compound: CC(=O)N[C@@H](CCCNC(=N)N)C(=O)N[C@@H](C)C(=O)N[C@@H]1CSSC[C@@H](C(=O)O)NC(=O)[C@H](Cc2ccccc2)NC(=O)[C@H](Cc2ccccc2)NC(=O)[C@H](CCCNC(=N)N)NC1=O (Ac-RA[dC]RFFC-OH; disulfide 3-7)

- IC50 [1]: 40 nM
Compound: CC(=O)N[C@@H](CCCNC(=N)N)C(=O)N[C@@H](C)C(=O)N[C@@H]1CSSC(C)(C)[C@@H](C(=O)O)NC(=O)[C@H](Cc2ccccc2)NC(=O)[C@H](Cc2ccccc2)NC(=O)[C@H](CCCNC(=N)N)NC1=O

- IC50 [1]: 6200 nM
- remaining at 2 h, 1000 µM [3]: 0%
- remaining at 0.25 h, 1000 µM [4]: 67%
- remaining at 1 h, 1000 µM [5]: 0%
- remaining at 0.5 h, 1000 µM [6]: 0%
- remaining at 1.5 h, 1000 µM [7]: 0%
Compound: C[C@H](NC(=O)[C@@H](N)CCCNC(=N)N)C(=O)N[C@H]1CSSC[C@@H](C(=O)O)NC(=O)[C@H](Cc2ccccc2)NC(=O)[C@H](Cc2ccccc2)NC(=O)[C@H](CCCNC(=N)N)NC1=O (H-RACRFFC-OH; disulfide 3-7)

- IC50 [1]: 210 nM
Compound: CC(=O)N[C@@H](CCCNC(=N)N)C(=O)N[C@@H](C)C(=O)N[C@@H]1CSSC(C)(C)[C@@H](C(=O)O)NC(=O)[C@H](Cc2ccccc2)NC(=O)[C@H](Cc2ccc([N+](=O)[O-])cc2)NC(=O)[C@H](CCCNC(=N)N)NC1=O

- Drug metabolism (Serum [8]): Metabolite_Detected
Compound: C[C@H](N)C(=O)N[C@H]1CSSC[C@@H](C(=O)O)NC(=O)[C@H](Cc2ccccc2)NC(=O)[C@H](Cc2ccccc2)NC(=O)[C@H](CCCNC(=N)N)NC1=O (H-ACRFFC-OH; disulfide 2-6)

- IC50 [1]: 1250 nM
Compound: CC(=O)N[C@@H](CCCNC(=N)N)C(=O)N[C@@H](C)C(=O)N[C@@H]1CSSC(C)(C)[C@@H](C(=O)O)NC(=O)[C@H](Cc2ccc(Cl)cc2)NC(=O)[C@H](Cc2ccccc2)NC(=O)[C@H](CCCNC(=N)N)NC1=O

- IC50 [1]: 6 nM
Compound: CC(=O)N[C@@H](CCCNC(=N)N)C(=O)N[C@@H](C)C(=O)N[C@@H]1CSSC(C)(C)[C@@H](C(=O)O)NC(=O)[C@H](Cc2cnc[nH]2)NC(=O)[C@H](Cc2ccccc2)NC(=O)[C@H](CCCNC(=N)N)NC1=O

- IC50 [1]: 1800 nM
Compound: CC(=O)N[C@@H](CCCNC(=N)N)C(=O)N[C@@H](C)C(=O)N[C@@H]1CSSC(C)(C)[C@@H](C(=O)O)NC(=O)[C@H](Cc2ccc3ccccc3c2)NC(=O)[C@H](Cc2ccccc2)NC(=O)[C@H](CCCNC(=N)N)NC1=O

- inhibition [9]: inactive
Compound: c1cc(CN2CCCNCCNCCCNCC2)ccc1CN1CCCNCCNCCCNCC1

- IC50 [1]: 1.5 nM
- inhibition [10]: inactive
- remaining at 2 h, 1000 µM [3]: 100%
- inhibition [11]: inactive
- remaining at 0.25 h, 1000 µM [4]: 100%
- inhibition [12]: Active
- inhibition [13]: inactive
- remaining at 1 h, 1000 µM [5]: 100%
- remaining at 0.5 h, 1000 µM [6]: 100%
- remaining at 1.5 h, 1000 µM [7]: 100%
- inhibition [14]: Active
Compound: CC(=O)N[C@@H](CCCNC(=N)N)C(=O)N[C@@H](C)C(=O)N[C@@H]1CSSC(C)(C)[C@@H](C(=O)O)NC(=O)[C@H](Cc2cnc[nH]2)NC(=O)[C@H](Cc2ccc3ccccc3c2)NC(=O)[C@H](CCCNC(=N)N)NC1=O (Ac-RA[dC]R[2Nal]H[Pen]-OH; disulfide 3-7)

- IC50 [1]: 70 nM
Compound: CC(=O)N[C@@H](CCCNC(=N)N)C(=O)N[C@@H](C)C(=O)N[C@@H]1CSSC(C)(C)[C@@H](C(=O)O)NC(=O)[C@H](Cc2ccccc2)NC(=O)[C@H](Cc2ccc(Cl)cc2)NC(=O)[C@H](CCCNC(=N)N)NC1=O

- IC50 [1]: 3690 nM
Compound: CC(=O)N[C@@H](CCCNC(=N)N)C(=O)N[C@@H](C)C(=O)N[C@@H]1CSSC(C)(C)[C@@H](C(=O)O)NC(=O)[C@H](Cc2ccccc2)NC(=O)[C@H](Cc2cccc3ccccc23)NC(=O)[C@H](CCCNC(=N)N)NC1=O

- IC50 [1]: > 10000 nM
Compound: CC(=O)N[C@@H](CCCNC(=N)N)C(=O)N[C@@H](C)C(=O)N[C@H]1C(=O)N[C@@H](CCCNC(=N)N)C(=O)N[C@@H](Cc2ccccc2)C(=O)N[C@@H](Cc2ccccc2)C(=O)N[C@H](C(=O)O)CSSC1(C)C

- IC50 [1]: > 10000 nM
Compound: CC(=O)N[C@@H](CCCNC(=N)N)C(=O)N[C@@H](C)C(=O)N[C@@H]1CSSC(C)(C)[C@@H](C(=O)O)NC(=O)[C@H](Cc2ccccc2)NC(=O)[C@H](Cc2cnc[nH]2)NC(=O)[C@H](CCCNC(=N)N)NC1=O

- IC50 [1]: 1530 nM
Compound: CC(=O)N[C@@H](CCCNC(=N)N)C(=O)N[C@@H](C)C(=O)N[C@H]1C(=O)N[C@@H](CCCNC(=N)N)C(=O)N[C@@H](Cc2ccccc2)C(=O)N[C@@H](Cc2ccccc2)C(=O)N[C@H](C(=O)O)C(C)(C)SSC1(C)C

- Drug metabolism (Serum [15]): Metabolite_Detected
Compound: N=C(N)NCCC[C@@H]1NC(=O)[C@@H](N)CSSC[C@@H](C(=O)O)NC(=O)[C@H](Cc2ccccc2)NC(=O)[C@H](Cc2ccccc2)NC1=O (H-CRFFC-OH; disulfide 1-5)

- IC50 [1]: 2140 nM
Compound: CC(=O)N[C@@H](CCCNC(=N)N)C(=O)N[C@@H](C)C(=O)N[C@@H]1CSSC(C)(C)[C@@H](C(=O)O)NC(=O)[C@H](Cc2ccccc2)NC(=O)[C@H](Cc2ccc(O)cc2)NC(=O)[C@H](CCCNC(=N)N)NC1=O

- IC50 [1]: 180 nM
Compound: CC(=O)N[C@@H](CCCNC(=N)N)C(=O)N[C@@H](C)C(=O)N[C@@H]1CSSC(C)(C)[C@@H](C(=O)O)NC(=O)[C@H](Cc2cccc3ccccc23)NC(=O)[C@H](Cc2ccccc2)NC(=O)[C@H](CCCNC(=N)N)NC1=O

- IC50 [1]: 360 nM
Compound: CC(=O)N[C@@H](CCCNC(=N)N)C(=O)N[C@@H](C)C(=O)N[C@@H]1CSSC(C)(C)[C@@H](C(=O)O)NC(=O)[C@H](Cc2ccc(O)cc2)NC(=O)[C@H](Cc2ccccc2)NC(=O)[C@H](CCCNC(=N)N)NC1=O

- IC50 [1]: > 10000 nM
Compound: CC(=O)N[C@@H](CCCNC(=N)N)C(=O)N[C@@H](C)C(=O)N[C@@H]1CSSC(C)(C)[C@@H](C(=O)O)NC(=O)[C@H](Cc2ccc([N+](=O)[O-])cc2)NC(=O)[C@H](Cc2ccccc2)NC(=O)[C@H](CCCNC(=N)N)NC1=O

- IC50 [1]: 22 nM
Compound: CC(=O)N[C@@H](CCCNC(=N)N)C(=O)N[C@@H](C)C(=O)N[C@@H]1CSSC(C)(C)[C@@H](C(=O)O)NC(=O)[C@H](Cc2ccccc2)NC(=O)[C@H](Cc2ccc3ccccc3c2)NC(=O)[C@H](CCCNC(=N)N)NC1=O

— ChEMBL document CHEMBL4028895, “Structure-Activity Relationships and Biological Characterization of a Novel, Potent, and Serum Stable C-X-C Chemokine Receptor Type 4 (CXCR4) Antagonist” (J Med Chem, 2017)
